The values below come from ChEMBL document CHEMBL1131800, “Novel carbonic anhydrase isozymes I, II and IV activators incorporating sulfonyl-histamino moieties” (Bioorg Med Chem Lett, 1999).

In experiment [1] the target is T1, Carbonic anhydrase 4 (Bos taurus) (UniProt Q95323).
T1 sequence (whole entry): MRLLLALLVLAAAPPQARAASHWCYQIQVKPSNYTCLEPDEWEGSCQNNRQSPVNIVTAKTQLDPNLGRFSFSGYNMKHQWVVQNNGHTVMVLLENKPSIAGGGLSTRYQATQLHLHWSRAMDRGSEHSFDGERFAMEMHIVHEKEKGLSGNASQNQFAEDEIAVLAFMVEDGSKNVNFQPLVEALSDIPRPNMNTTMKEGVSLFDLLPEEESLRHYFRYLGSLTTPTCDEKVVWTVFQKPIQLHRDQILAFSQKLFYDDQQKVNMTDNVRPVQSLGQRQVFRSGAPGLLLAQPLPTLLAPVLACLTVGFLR
The experiment can be described thus: In vitro […] activity against bovine carbonic anhydrase IV (bCA IV) purified from lung microsomes. In short, it runs like this:
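Bovine lung microsomal CA IV (31 nM) was preincubated 10 min at room temperature with activator, then assayed by the esterase method. 4-Nitrophenolate formation was measured at pH 7.40 (ε 18,400 M-1·cm-1), minus the uncatalysed rate. Activator came from a 1 mM aqueous stock diluted to 0.1 nM. Ka is the mean of ≥3 runs.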

Experiment [2] has as its target Carbonic anhydrase 2 (Homo sapiens) (UniProt P00918). The experiment can be described thus: In vitro binding affinity against human carbonic anhydrase II (hCA-II human cloned isozyme). In a few lines:
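Human cloned CA II (3.5 nM) preincubated 10 min at room temperature with activator, then esterase assay following 4-nitrophenolate formation (ε 18,400 M-1·cm-1) at pH 7.40. Nonenzymatic hydrolysis was subtracted. Activator was diluted in water from a 1 mM stock down to 0.1 nM. Activation constant Ka is the mean of at least three determinations.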

The target of experiment [3] is Carbonic anhydrase 1 (Homo sapiens) (UniProt P00915). The experiment can be described thus: In vitro binding affinity against human carbonic anhydrase I (hCA-I human cloned isozyme). In a few lines: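 Human cloned CA I (12 nM) preincubated 10 min at room temperature with activator, then esterase assay on 4-nitrophenyl ester hydrolysis. Read-out was 4-nitrophenolate (ε 18,400 M-1·cm-1) at pH 7.40, with nonenzymatic rate subtracted. Activator stock was 1 mM in distilled-deionized water, diluted down to 0.1 nM. Ka is the mean of ≥3 determinations.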
Carbonic anhydrase 1 (Homo sapiens), sequence (P00915 2-261 limits assumed): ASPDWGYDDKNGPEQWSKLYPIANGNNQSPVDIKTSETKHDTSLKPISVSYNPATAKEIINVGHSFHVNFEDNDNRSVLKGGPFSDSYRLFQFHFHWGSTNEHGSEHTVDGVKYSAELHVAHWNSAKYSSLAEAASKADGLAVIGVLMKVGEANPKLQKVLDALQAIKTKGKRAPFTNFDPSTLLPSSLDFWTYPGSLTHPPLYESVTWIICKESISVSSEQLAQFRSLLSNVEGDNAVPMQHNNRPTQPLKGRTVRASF

On to `Cc1cc(C)c(S(=O)(=O)NCCc2c[nH]cn2)c(C)c1`, for which the Ka in experiment [1] turned out to be 5.9 µM; in experiment [2], 35 µM; in experiment [3] it was 0.25 µM.
Turning to `O=C(O)c1ccc(S(=O)(=O)NCCc2c[nH]cn2)cc1`, the Ka in experiment [1] turned out to be 0.1 µM; in experiment [2], 0.8 µM; in experiment [3] it was 0.06 µM.
Regarding `O=S(=O)(NCCc1c[nH]cn1)C(F)(F)F`, the Ka in experiment [1] is 0.15 µM; in experiment [2] it was 1.2 µM; in experiment [3], 0.013 µM.
In the same order, the values of `O=S(=O)(NCCc1c[nH]cn1)c1ccc(Cl)cc1` are 2.5 µM, 13 µM and 0.1 µM.
With `Cc1ccc(S(=O)(=O)NCCc2c[nH]cn2)cc1`, the Ka in experiment [1] was found to be 7 µM; in experiment [2], 28 µM; in experiment [3], 0.24 µM.
In the same order, the values of `O=S(=O)(NCCc1c[nH]cn1)c1ccccc1` are 5 µM, 30 µM and 0.21 µM.
In the same order, the values of `Nc1ccc(S(=O)(=O)NCCc2c[nH]cn2)cc1` are 4.1 µM, 14 µM and 0.13 µM.
Take `O=[N+]([O-])c1ccccc1S(=O)(=O)NCCc1c[nH]cn1`: the Ka in experiment [1] came to 1.6 µM; in experiment [2], 8 µM; in experiment [3] it was 0.13 µM.
As for `O=S(=O)(NCCc1c[nH]cn1)c1cccs1`, the Ka in experiment [1] was 1.1 µM; in experiment [2], 5 µM; in experiment [3], 0.09 µM.
Regarding `COc1ccc(S(=O)(=O)NCCc2c[nH]cn2)cc1`, the Ka came to 6.5 µM in experiment [1], 22 µM in experiment [2] and 0.2 µM in experiment [3].
In the same order, the values of `CC1(C)C2CCC1(CS(=O)(=O)NCCc1c[nH]cn1)C(=O)C2` (stereo unspecified) are 5.4 µM, 15 µM and 0.17 µM.
With `O=S(=O)(NCCc1c[nH]cn1)c1ccc2ccccc2c1`, the Ka in experiment [1] was 3.5 µM; in experiment [2] it was 9 µM; in experiment [3], 0.24 µM.
In the same order, the values of `CC(=O)Nc1ccc(S(=O)(=O)NCCc2c[nH]cn2)cc1` are 6 µM, 20 µM and 0.21 µM.
In the same order, the values of `O=S(=O)(NCCc1c[nH]cn1)c1ccc(I)cc1` are 3.2 µM, 10 µM and 0.08 µM.
In the same order, the values of `O=C(O)c1c(Br)c(Br)c(Br)c(Br)c1S(=O)(=O)NCCc1c[nH]cn1` are 0.1 µM, 0.3 µM and 0.05 µM.
Take `O=C(NCCc1c[nH]cn1)NS(=O)(=O)c1ccc(F)cc1`: the Ka came to 0.02 µM in experiment [1], 0.09 µM in experiment [2] and 0.004 µM in experiment [3].
With `O=C(O)c1ccccc1S(=O)(=O)NCCc1c[nH]cn1`, the Ka came to 0.12 µM in experiment [1], 1.2 µM in experiment [2] and 0.06 µM in experiment [3].
In the case of `Cc1ccc(S(=O)(=O)NC(=O)NCCc2c[nH]cn2)cc1`, the Ka in experiment [1] is 0.02 µM; in experiment [2] it was 0.1 µM; in experiment [3] it was 0.005 µM.
With `O=S(=O)(NCCc1c[nH]cn1)c1cccc2ccccc12`, the Ka in experiment [1] was found to be 3.6 µM; in experiment [2] it was 10 µM; in experiment [3], 0.26 µM.
As for `O=S(=O)(Cc1ccccc1)NCCc1c[nH]cn1`, the Ka in experiment [1] came to 5.4 µM; in experiment [2] it was 34 µM; in experiment [3], 0.18 µM.
In the same order, the values of `O=[N+]([O-])c1ccc(S(=O)(=O)NCCc2c[nH]cn2)cc1Cl` are 1.4 µM, 6 µM and 0.12 µM.
In the same order, the values of `O=C(NCCc1c[nH]cn1)NS(=O)(=O)c1ccc(Cl)cc1` are 0.01 µM, 0.08 µM and 0.003 µM.
In the same order, the values of `O=S(=O)(NCCc1c[nH]cn1)c1ccc(F)cc1` are 2.4 µM, 12 µM and 0.11 µM.
As for `Cc1ccccc1S(=O)(=O)NC(=O)NCCc1c[nH]cn1`, the Ka in experiment [1] came out at 0.03 µM; in experiment [2], 0.15 µM; in experiment [3], 0.006 µM.
In the same order, the values of `O=[N+]([O-])c1cccc(S(=O)(=O)NCCc2c[nH]cn2)c1` are 1.5 µM, 9 µM and 0.12 µM.
In the same order, the values of `O=S(=O)(NCCc1c[nH]cn1)C(F)(F)C(F)(F)C(F)(F)C(F)(F)C(F)(F)C(F)(F)C(F)(F)C(F)(F)F` are 0.03 µM, 0.5 µM and 0.007 µM.
`O=S(=O)(NCCc1c[nH]cn1)c1cc(Cl)cc(Cl)c1O`: the Ka in experiment [1] was found to be 0.09 µM; in experiment [2], 7 µM; in experiment [3], 0.1 µM.
In the same order, the values of `O=S(=O)(NCCc1c[nH]cn1)c1cc(Cl)ccc1Cl` are 0.1 µM, 5 µM and 0.08 µM.
In the same order, the values of `O=S(=O)(NCCc1c[nH]cn1)C(F)(F)C(F)(F)C(F)(F)C(F)(F)F` are 0.05 µM, 0.9 µM and 0.01 µM.
In the same order, the values of `O=S(=O)(NCCc1c[nH]cn1)c1c(F)c(F)c(F)c(F)c1F` are 0.04 µM, 0.1 µM and 0.006 µM.
Turning to `CN(C)S(=O)(=O)NCCc1c[nH]cn1`, the Ka in experiment [1] amounted to 5.3 µM; in experiment [2] it was 13 µM; in experiment [3] it was 0.15 µM.
In the same order, the values of `O=S(=O)(NCCc1c[nH]cn1)c1ccc(Br)cc1` are 3 µM, 10 µM and 0.09 µM.
With `NCCc1c[nH]cn1`, the Ka was determined as 41 µM in experiment [1], 125 µM in experiment [2] and 2 µM in experiment [3].
In the same order, the values of `O=[N+]([O-])c1ccc(S(=O)(=O)NCCc2c[nH]cn2)cc1` are 1.8 µM, 10 µM and 0.14 µM.
In the same order, the values of `O=S(=O)(NCCc1c[nH]cn1)C(Cl)(Cl)Cl` are 3.6 µM, 13 µM and 0.018 µM.
On to `CN(C)c1cccc2c(S(=O)(=O)NCCc3c[nH]cn3)cccc12`, for which the Ka in experiment [1] is 3.2 µM; in experiment [2], 9 µM; in experiment [3], 0.28 µM.
Consider `O=C(O)c1cccc(S(=O)(=O)NCCc2c[nH]cn2)c1`, for which the Ka in experiment [1] was found to be 0.07 µM; in experiment [2], 0.5 µM; in experiment [3] it was 0.05 µM.
